Laboratory results: ChEMBL document CHEMBL4346667 (Eur J Med Chem, 2019)

Legend:
Assay type in all cases: functional
MCF7 [1] = experiment: Induction of apoptosis in human MCF7 cells assessed as necrotic cells at 5 uM after 24 hrs by Annexin V-FITC/propidium iodide staining-based flow cytometric analysis (reference value: 0.1%)
MCF7 [2] = experiment: Induction of apoptosis in human MCF7 cells assessed as early apoptotic cells at 5 uM after 24 hrs by Annexin V-FITC/propidium iodide staining-based flow cytometric analysis (reference value: 2.1%)
In short: (§1)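 Log-phase cells seeded in 6-well plates and treated after adhesion; incubated in cycles of 6 h on/6 h off up to 48 h. Collected after PBS washes and trypsin, resuspended in Ca2+-enriched binding buffer. Stained with annexin V (1 µg/mL) plus PI (0.5 µg/mL) 15 min in the dark at room temperature. 10,000 events, FL1 vs FL2. At least three repeats.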

MCF7 [3] = experiment: Induction of apoptosis in human MCF7 cells assessed as necrotic cells at 1 uM after 24 hrs by Annexin V-FITC/propidium iodide staining-based flow cytometric analysis (reference value: 0.2%)
MCF7 [4] = experiment: Induction of apoptosis in human MCF7 cells assessed as necrotic cells at 50 uM after 24 hrs by Annexin V-FITC/propidium iodide staining-based flow cytometric analysis (reference value: 0.2%)
MCF7 [5] = experiment: Induction of apoptosis in human MCF7 cells assessed as early apoptotic cells at 10 uM after 24 hrs by Annexin V-FITC/propidium iodide staining-based flow cytometric analysis (reference value: 2.1%); in short: as §1
MCF7 [6] = experiment: Induction of apoptosis in human MCF7 cells assessed as early apoptotic cells at 1 uM after 24 hrs by Annexin V-FITC/propidium iodide staining-based flow cytometric analysis (reference value: 2.1%); in short: as §1
MCF7 [7] = experiment: Induction of apoptosis in human MCF7 cells assessed as necrotic cells at 5 uM after 24 hrs by Annexin V-FITC/propidium iodide staining-based flow cytometric analysis (reference value: 0.2%)
MCF7 [8] = experiment: Induction of apoptosis in human MCF7 cells assessed as late apoptotic cells at 25 uM after 24 hrs by Annexin V-FITC/propidium iodide staining-based flow cytometric analysis (reference value: 5.6%); in short: as §1
MCF7 [9] = experiment: Induction of apoptosis in human MCF7 cells assessed as early apoptotic cells at 1 uM after 6 hrs by Annexin V-FITC/propidium iodide staining-based flow cytometric analysis (reference value: 2%); in short: as §1
MCF7 [10] = experiment: Induction of apoptosis in human MCF7 cells assessed as necrotic cells at 1 uM after 6 hrs by Annexin V-FITC/propidium iodide staining-based flow cytometric analysis (reference value: 0.5%)
MCF7 [11] = experiment: Induction of apoptosis in human MCF7 cells assessed as viable cells at 1 uM after 6 hrs by Annexin V-FITC/propidium iodide staining-based flow cytometric analysis (reference value: 92.8%); details: MCF7, 6 h, read-out: Activity
MCF7 [12] = experiment: Induction of apoptosis in human MCF7 cells assessed as viable cells at 5 uM after 48 hrs by Annexin V-FITC/propidium iodide staining-based flow cytometric analysis (reference value: 87.9%); details: MCF7, 48 h, read-out: Activity
MCF7 [13] = experiment: Induction of apoptosis in human MCF7 cells assessed as viable cells at 10 uM after 6 hrs by Annexin V-FITC/propidium iodide staining-based flow cytometric analysis (reference value: 92.8%); details: MCF7, 6 h, read-out: Activity
MCF7 [14] = experiment: Induction of apoptosis in human MCF7 cells assessed as early apoptotic cells at 50 uM after 48 hrs by Annexin V-FITC/propidium iodide staining-based flow cytometric analysis (reference value: 9.1%); in short: as §1
MCF7 [15] = experiment: Induction of apoptosis in human MCF7 cells assessed as early apoptotic cells at 50 uM after 6 hrs by Annexin V-FITC/propidium iodide staining-based flow cytometric analysis (reference value: 2%); in short: as §1
MCF7 [16] = experiment: Induction of apoptosis in human MCF7 cells assessed as necrotic cells at 50 uM after 24 hrs by Annexin V-FITC/propidium iodide staining-based flow cytometric analysis (reference value: 0.1%)
MCF7 [17] = experiment: Induction of apoptosis in human MCF7 cells assessed as early apoptotic cells at 50 uM after 24 hrs by Annexin V-FITC/propidium iodide staining-based flow cytometric analysis (reference value: 2.1%); in short: as §1
MCF7 [18] = experiment: Induction of apoptosis in human MCF7 cells assessed as necrotic cells at 5 uM after 6 hrs by Annexin V-FITC/propidium iodide staining-based flow cytometric analysis (reference value: 0.5%)
MCF7 [19] = experiment: Induction of apoptosis in human MCF7 cells assessed as necrotic cells at 1 uM after 24 hrs by Annexin V-FITC/propidium iodide staining-based flow cytometric analysis (reference value: 0.1%)
MCF7 [20] = experiment: Induction of apoptosis in human MCF7 cells assessed as viable cells at 50 uM after 48 hrs by Annexin V-FITC/propidium iodide staining-based flow cytometric analysis (reference value: 87.9%); details: MCF7, 48 h, read-out: Activity
MCF7 [21] = experiment: Induction of apoptosis in human MCF7 cells assessed as viable cells at 10 uM after 24 hrs by Annexin V-FITC/propidium iodide staining-based flow cytometric analysis (reference value: 92.1%); details: MCF7, 24 h, read-out: Activity
MCF7 [22] = experiment: Induction of apoptosis in human MCF7 cells assessed as late apoptotic cells at 1 uM after 6 hrs by Annexin V-FITC/propidium iodide staining-based flow cytometric analysis (reference value: 4.7%); in short: as §1
MCF7 [23] = experiment: Induction of apoptosis in human MCF7 cells assessed as viable cells at 50 uM after 6 hrs by Annexin V-FITC/propidium iodide staining-based flow cytometric analysis (reference value: 92.8%); details: MCF7, 6 h, read-out: Activity
MCF7 [24] = experiment: Induction of apoptosis in human MCF7 cells assessed as early apoptotic cells at 25 uM after 24 hrs by Annexin V-FITC/propidium iodide staining-based flow cytometric analysis (reference value: 2.1%); in short: as §1
MCF7 [25] = experiment: Induction of apoptosis in human MCF7 cells assessed as early apoptotic cells at 25 uM after 6 hrs by Annexin V-FITC/propidium iodide staining-based flow cytometric analysis (reference value: 2%); in short: as §1
MCF7 [26] = experiment: Induction of apoptosis in human MCF7 cells assessed as late apoptotic cells at 25 uM after 6 hrs by Annexin V-FITC/propidium iodide staining-based flow cytometric analysis (reference value: 4.7%); in short: as §1
MCF7 [27] = experiment: Induction of apoptosis in human MCF7 cells assessed as necrotic cells at 10 uM after 24 hrs by Annexin V-FITC/propidium iodide staining-based flow cytometric analysis (reference value: 0.2%)
MCF7 [28] = experiment: Induction of apoptosis in human MCF7 cells assessed as early apoptotic cells at 5 uM after 48 hrs by Annexin V-FITC/propidium iodide staining-based flow cytometric analysis (reference value: 9.1%); in short: as §1
MCF7 [29] = experiment: Induction of apoptosis in human MCF7 cells assessed as late apoptotic cells at 5 uM after 48 hrs by Annexin V-FITC/propidium iodide staining-based flow cytometric analysis (reference value: 2.8%); in short: as §1
MCF7 [30] = experiment: Induction of apoptosis in human MCF7 cells assessed as viable cells at 5 uM after 24 hrs by Annexin V-FITC/propidium iodide staining-based flow cytometric analysis (reference value: 92.1%); details: MCF7, 24 h, read-out: Activity
MCF7 [31] = experiment: Induction of apoptosis in human MCF7 cells assessed as necrotic cells at 25 uM after 24 hrs by Annexin V-FITC/propidium iodide staining-based flow cytometric analysis (reference value: 0.1%)

`COc1cc([C@@H]2c3cc4c(cc3[C@@H](O[C@@H]3O[C@@H]5CO[C@@H](C)O[C@H]5[C@H](O)[C@H]3O)[C@H]3COC(=O)[C@H]23)OCO4)cc(OC)c1O` [ETOPOSIDE] was tested. Which Activity (MCF7 [1]) did it give?
Its Activity is 1.2%.

What about the Activity (MCF7 [2]) of the same compound?
The Activity was 6.7%.

What about the Activity (MCF7 [3]) of the same compound?
The Activity was 0.2%.

What about the Activity (MCF7 [4]) of the same compound?
Its Activity is 1%.

What about the Activity (MCF7 [5]) of the same compound?
Its Activity is 13.8%.

What about the Activity (MCF7 [6]) of the same compound?
The Activity was 2.2%.

What about the Activity (MCF7 [7]) of the same compound?
The Activity was 0.6%.

What about the Activity (MCF7 [8]) of the same compound?
The Activity was 7.7%.

What about the Activity (MCF7 [9]) of the same compound?
The Activity was 1.6%.

And the Activity (MCF7 [10])?
The Activity was 0.5%.

And the viability at 1 µM (MCF7 [11])?
The viability at 1 µM was 90.8%.

What about the viability at 5 µM (MCF7 [12]) of the same compound?
The viability at 5 µM was 21.7%.

What about the viability at 10 µM (MCF7 [13]) of the same compound?
Its viability at 10 µM is 87.7%.

And the Activity (MCF7 [14])?
The Activity was 57%.

What about the Activity (MCF7 [15]) of the same compound?
The Activity was 2.9%.

And the Activity (MCF7 [16])?
The Activity was 0.9%.

What about the Activity (MCF7 [17]) of the same compound?
The Activity was 12.4%.

And the Activity (MCF7 [18])?
Its Activity is 0.6%.

What about the Activity (MCF7 [19]) of the same compound?
Its Activity is 0.2%.

And the viability at 50 µM (MCF7 [20])?
The viability at 50 µM was 29.8%.

What about the viability at 10 µM (MCF7 [21]) of the same compound?
The viability at 10 µM was 73.9%.

What about the Activity (MCF7 [22]) of the same compound?
The Activity was 7.1%.

And the viability at 50 µM (MCF7 [23])?
Its viability at 50 µM is 91.6%.

What about the Activity (MCF7 [24]) of the same compound?
Its Activity is 10.4%.

And the Activity (MCF7 [25])?
The Activity was 1.9%.

And the Activity (MCF7 [26])?
Its Activity is 6.7%.

And the Activity (MCF7 [27])?
The Activity was 0.8%.

What about the Activity (MCF7 [28]) of the same compound?
The Activity was 62.1%.

And the Activity (MCF7 [29])?
The Activity was 15.1%.

What about the viability at 5 µM (MCF7 [30]) of the same compound?
Its viability at 5 µM is 84.2%.

What about the Activity (MCF7 [31]) of the same compound?
Its Activity is 1.6%.
